Source: PubChem
This is a sample that favours compounds with a hit; in the whole collection about 2.2% have one here.
FAK blocker: FAK kinase inhibitors, primary screen, biochemical | Focal adhesion kinase 1 (Homo sapiens), Q05397 | biochemical FAK kinase activity assay | inhibition, %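 (tested at 7 µM)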 | hit rate 0.84% among 97,000; in the data active = inhibition above about 19%;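 also: 0% = DMSO and 100% = reference compound high control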
PLK1 inh: human PLK1 kinase inhibitors, primary screen, biochemical, TR-FRET. inhibition, % at 10 µM. Serine/threonine-protein kinase PLK1 (Homo sapiens), P53350. hit rate 0.53% among 97,000. recombinant PLK1 kinase, TR-FRET peptide phosphorylation;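 active = inhibition of 50% or more in the single-concentration screen; inactive = inhibition below 50%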;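 also: 0% = DMSO max control and 100% = H-89 dihydrochloride min control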
Target sequence (P53350 whole entry, looked up): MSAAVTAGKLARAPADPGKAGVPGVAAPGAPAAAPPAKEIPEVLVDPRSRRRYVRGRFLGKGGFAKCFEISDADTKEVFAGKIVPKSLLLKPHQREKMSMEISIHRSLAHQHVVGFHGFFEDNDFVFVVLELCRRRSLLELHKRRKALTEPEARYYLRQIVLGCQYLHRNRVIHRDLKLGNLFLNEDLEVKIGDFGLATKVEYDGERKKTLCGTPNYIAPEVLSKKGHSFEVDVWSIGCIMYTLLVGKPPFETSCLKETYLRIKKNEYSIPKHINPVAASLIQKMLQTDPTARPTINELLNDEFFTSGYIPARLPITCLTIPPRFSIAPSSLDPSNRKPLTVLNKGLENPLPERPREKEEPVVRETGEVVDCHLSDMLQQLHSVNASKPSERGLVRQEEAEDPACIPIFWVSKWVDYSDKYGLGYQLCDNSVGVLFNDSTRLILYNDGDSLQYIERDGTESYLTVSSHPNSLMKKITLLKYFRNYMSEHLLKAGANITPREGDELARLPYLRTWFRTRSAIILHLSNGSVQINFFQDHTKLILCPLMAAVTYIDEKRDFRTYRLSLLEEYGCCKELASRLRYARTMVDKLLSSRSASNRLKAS
E-sel TNF inh: E-selectin induction blockers in HUVEC – imaging, immunofluorescence, high content, primary screen. HUVEC TNFa-induced E-selectin immunofluorescence. inhibition, % at 2 µM. hit rate 0.71% among 120,000. AID 1246, 2008;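 active = inhibition above the batch mean plus 3 SD, and confirmed as a hit on visual image review, cut at about 43% in these data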;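 also: 0% = TNF-stimulated DMSO wells and 100% = unstimulated control wells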
PLK1 PBD inh: Plk1 polo box domain binding inhibitors, primary screen, biochemical, fluorescence polarization. Serine/threonine-protein kinase PLK1 (Homo sapiens), P53350. Plk1 PBD phosphopeptide binding. inhibition, %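 (tested at about 20 µM)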. hit rate 0.13% among 97,000; in the data active = inhibition above about 34%, passing the limit was not always enough
HIV Rev-RRE inh: HIV-1 Rev-RRE binding inhibitors, primary screen, biochemical, FRET, protein-RNA interaction. P05866. AID 704, 2007. Rev peptide-RRE RNA binding. inhibition, % at 8 µM. hit rate 0.79% among 97,000;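 active = inhibition above the screen-wide mean plus 3 SD, cut at about 35% in these data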;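 also: 0% = median DMSO wells and 100% = median Neomycin B control wells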
Target sequence (P05866 whole entry, looked up): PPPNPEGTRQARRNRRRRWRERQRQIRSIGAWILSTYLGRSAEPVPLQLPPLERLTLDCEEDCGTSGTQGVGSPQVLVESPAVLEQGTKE
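Test system: Cy5-tagged RRE RNA duplex with fluorescein-tagged Rev peptide | Read-out: % inhibition of FRET ratio versus controls | Probe or stimulus: Labelled Rev peptide | Incubation: 5 min RNA-compound premix plus 15 min binding step, 25 °C | Technique: FRET fluorescence readout | Benchmarks: DMSO low control, neomycin B high control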
F-actin modifier: modifiers of F-actin cytoskeleton organization, primary screen, imaging, HUVEC, phalloidin staining, high-content imaging. HUVEC TNFa F-actin phalloidin imaging. inhibition, % at 2 µM. hit rate 0.18% among 91,000;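 active = inhibition above the batch mean plus 3 SD and confirmed as a hit by visual image inspection, cut at about 30% in these data, passing the limit was not always enough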
Numbers without * were called inactive; nt = no result shown; [ ] = remark or other dose.

SMILES	FAK blocker	PLK1 inh	E-sel TNF inh	PLK1 PBD inh	HIV Rev-RRE inh	F-actin modifier
O=c1[nH]ncc2c3ccccc3n(Cc3ccc(F)cc3)c12	17.0	52.5*	nt	1.3	8.3	19.6
COc1ccc(OCC(=O)Nc2ccc(S(=O)(=O)N3CCOCC3)cc2)cc1	-0.9	-3.7	11.7	-10.9	7.5	-2.8
Cc1ccc(CNc2ccc3c(c2)OCO3)c(C)c1	5.7	-11.2	-13.4	-35.6	90.3*[fluorescence artefact?]	3.8
Clc1ccc2[nH]c3c(NCCCN4CCOCC4)ncnc3c2c1	12.2	4.0	nt	18.6	9.6	-18.4
O=C(Nc1nnc(SCc2ccccc2)s1)c1cccc([N+](=O)[O-])c1	nt	nt	63.5*	nt	nt	nt
Cn1c(SCC(=O)c2ccc3c(c2)OCCO3)nnc1C1CC1	1.7	61.3*	19.2	3.1	-0.4	-5.7
CCOC(=O)CSc1nc2cc(C)ccc2cc1C#N	3.6	-2.7	17.7	-1.7	14.3	-17.0
COc1cc(-c2nnc(COc3ccc4ccccc4c3)o2)cc(OC)c1OC	1.2	-13.9	100.0*	0.9	-4.2	5.1
CSc1nsc(/C=C/Nc2ccc(C)c(C)c2)c1C#N	nt	nt	35.7	nt	nt	nt
O=C(CCn1c(=O)[nH]c2ccsc2c1=O)NCc1ccc(F)cc1	nt	nt	-25.0	nt	nt	nt
c1cc2c3c(cccc3c1)C(N1CCN(C3=Nc4cccc5cccc3c45)CC1)=N2	13.8	-3.2	-3.3	-1.9	40.0*	14.9
O=C(Nc1cc(=O)[nH]c2ncnn12)c1ccc(Cl)cc1Cl	-4.8	-11.3	61.8*	-5.4	10.6	17.2
Cc1ccsc1/C=N/n1c(-c2ccccn2)n[nH]c1=S	nt	nt	-3.2	nt	nt	nt
CCOC(=O)N1CCc2c(sc3c2c(=O)n(Cc2ccccc2)c(=O)n3Cc2cccc(C)c2)C1	nt	nt	88.3*	nt	nt	nt
O=C(Nc1nc2c(s1)COc1ccccc1-2)c1cccs1	3.4	-6.7	9.1	1.3	5.9	-2.0
CCCCCCn1c(CN2CCN(C)CC2)nc2c1c(=O)n(C)c(=O)n2C	nt	nt	-15.1	nt	nt	nt
Fc1cccc(CN2CCN(c3nc4nonc4nc3NC3CC3)CC2)c1	nt	nt	-25.1	nt	nt	nt
CCC(=O)Nc1nc2c(OC)ccc(OC)c2s1	7.3	-13.2	10.5	11.5	7.3	-9.4
c1ccc2c(CCNc3ncnc4nc[nH]c34)cccc2c1	21.4*	25.5	3.2	15.9	-5.2	-15.3
COc1cc(-c2nnc(SCC3(c4ccc(Br)cc4)OCCO3)o2)cc(OC)c1OC	0.0	-9.7	-19.8	22.4	3.5	-13.7
O=C(N/N=C1\CCCc2ccccc21)c1ccccc1[N+](=O)[O-]	-2.0	-10.3	13.8	-15.2	6.0	2.5
CN(C)CCn1c(=O)n(Cc2ccco2)c(=O)c2c3c(sc21)CCCCC3	4.0	-5.9	8.4	1.4	5.0	7.9
CCOC(=O)N1CCC(NC(=O)C2CCCN(Cc3nc(-c4cccc(Cl)c4)oc3C)C2)CC1 (stereo unspecified)	-2.3	21.9	-33.8	0.3	0.9	-9.1
O=C(O)CCC(=O)Nc1ccccc1C(=O)NCc1ccccc1	nt	nt	-5.8	nt	nt	nt
Cc1ccc(O)c(C(=O)c2cc(C#N)c(=O)n(-c3c(C)n(C)n(-c4ccccc4)c3=O)c2)c1	0.8	-3.6	-13.1	-133.2	79.4*	22.6
SMILES	FAK blocker	PLK1 inh	E-sel TNF inh	PLK1 PBD inh	HIV Rev-RRE inh	F-actin modifier
COCCN1C(=O)N(c2cccc(C)c2)C(=O)C1CC(=O)Nc1ccc(F)cc1 (stereo unspecified)	-0.9	-12.6	79.7*	4.9	4.3	-12.1
O=C(COc1ccc(/C=N/NC(=O)C(=O)N2CCCCCC2)cc1)Nc1ccccc1Cl	nt	nt	69.8*	nt	nt	nt
Nc1ccccc1N=Cc1ccc(-c2cccc(Cl)c2)o1	nt	nt	-15.1	nt	nt	nt
CCCCOc1ccc(/C=C/C(=O)OCC(=O)NC(=O)NCC(C)C)cc1OCC	nt	nt	83.5*	nt	nt	nt
O=C(Nc1cccs1)Nc1c(F)c(F)c(F)c(F)c1F	nt	nt	69.5*	nt	nt	nt
O=C1C(=O)N(CCN2CCCCC2)c2ccccc21	-0.5	53.5*	-12.8	-45.0	4.4	1.8
Cn1c(N)c(C(=O)COC(=O)CN2C(=O)c3ccccc3C2=O)c(=O)n(C)c1=O	nt	nt	68.2*	nt	nt	nt
Cc1ccc(/C=C/C2=Cc3c(sc(NC(=O)CSc4n[nH]c(N)n4)c3C#N)C(C)(C)C2)o1	13.0	1.5	-32.6	-2.8	47.4*	nt
Cc1cc2cc(C)c3nnc(SCC(=O)Nc4ccc(S(=O)(=O)N5CCCCC5)cc4)n3c2cc1C	nt	nt	-16.6	nt	nt	nt
COc1ccc(N2CCN(c3nc(=S)n(-c4ccccc4)c(C)c3C(C)=O)CC2)cc1	5.2	-11.5	-12.6	-8.2	40.0*	-10.0
COc1ccc(S(=O)(=O)Cc2ccc(C(=O)NCc3ccccn3)o2)cc1	-0.6	68.3*	nt	3.4	8.8	nt
CCCC1C2CN(C(C)C)CC=C2C(C#N)=C(N)C1(C#N)C#N (stereo unspecified)	11.6	-4.7	-6.1	-1.2	70.1*	27.0
CCOC(=O)Cc1c(C)nc2c(-c3ccccc3)c(C)[nH]n2c1=O	3.5	-7.1	0.2	33.2	3.4	-5.4
Nc1nnnn1/N=C/c1ccccc1OCc1ccc(Cl)cc1	1.3	-7.4	1.1	9.5	11.7	-9.1
O=C(CN1CCC(n2cnc3cc(F)ccc32)CC1)Nc1ccccc1Br	nt	nt	21.1	nt	nt	nt
O=[N+]([O-])c1ccc(-n2nncc2-c2ccc(Cl)cc2)cc1	-0.4	-9.5	1.4	15.0	7.2	-6.3
CCOC(=O)C1=C(c2ccccc2)OC(N)=C(C#N)C1c1ccc(Cl)s1 (stereo unspecified)	12.5	14.9	11.1	16.9	10.3	5.0
COc1ccc(/C=C/C(=O)N(C)c2ccccc2C(=O)O)cc1	nt	nt	-6.1	nt	nt	nt
O=C(O)COc1ccc(/C=N/n2cnc3scc(-c4cccs4)c3c2=O)cc1	nt	nt	92.8*	nt	nt	nt
Cc1oc(-c2ccc(Cl)cc2)nc1CS(=O)CC(=O)NCCN1CCCC1 (stereo unspecified)	2.0	59.6*	nt	-2.1	-1.7	nt
COCCCNC(=O)c1sc2ncnc(N3CCc4ccccc4C3)c2c1C	22.9*	-6.4	-53.9	-3.0	8.1	0.0
O=[N+]([O-])c1ccc(/C=N/Nc2nc(N3CCCCCC3)nc(N3CCCCCC3)n2)o1	3.7	-11.3	3.5	-6.4	45.9*	4.4
O=c1[nH]c(CN2CCN(C/C=C/c3ccccc3)CC2)nc2cc(Cl)ccc12	0.8	69.2*	11.9	-18.2	11.0	-52.1
Cc1cc(-c2ccco2)n(CC(=O)NCc2ccco2)n1	2.4	-2.1	75.7*	15.4	6.6	1.6
CCC(c1nnnn1C1CCCC1)N1CCN(c2cccc(OC)c2)CC1 (stereo unspecified)	nt	nt	-11.6	nt	nt	nt
COc1ccc(N2C(=O)[C@@H]3[C@H](C2=O)[C@H]2c4ccccc4C=CN2[C@@H]3C(C)=O)cc1	nt	nt	-10.4	nt	nt	nt
